Bioassay records deposited in PubChem by several laboratories.
Compounds with a hit are over-represented: about 2.7% of the library has one in this group of screens.
Hep lipid drop – inhibitors of hepatocyte lipid droplet formation, primary screen, imaging, high-throughput imaging, BODIPY stain | inhibition, % at 6.5 µM | AML12 mouse hepatocytes, oleate lipid droplets | hit rate 0.4% among 240,000;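 active means lipid droplet intensity inhibited by at least 50%, with more than 500 cells counted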
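Test system: AML12 hepatocytes (mouse); reagent: oleate loading, 100 µM; dosing: one dose, 6.5 µM compound; incubation: overnight exposure; signal: fluorescence imaging, 20x objective, two fields per well; read-out basis: % inhibition of corrected integrated BODIPY droplet signal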
NTR1 agonist – agonists of human NTR1, primary screen, imaging, U2OS cells, beta-arrestin-GFP, high content | hit rate 0.17% among 330,000 | activation, % at 20 µM | NTR1-U2OS beta-arrestin-GFP spot imaging, agonist mode | Neurotensin receptor type 1 (Homo sapiens), P30989;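 active means activation at or above 40% of the spot to cytoplasm intensity ratio, with at least 20 cells analyzed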
MC4R barr agon – MC4R agonists recruiting beta-arrestin, primary screen, cell-based, luminescence, agonist arm of biased-ligand search | U2OS MC4R beta-arrestin complementation; percent of melanotan II response, DMSO zero | activation, % at 8.9 µM | hit rate 0.98% among 360,000;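 active means activation above a per-plate cutoff, the mean activation of sample wells on that plate plus 3 SD, cut at about 8% in these data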
MC4R antagonist – MC4R antagonists of cAMP signaling, primary screen, cell-based, TR-FRET, antagonist arm of biased-ligand search; AID 540295, 2011; Melanocortin receptor 4 (Homo sapiens), P32245; hit rate 0.48% among 360,000; inhibition, % at 6.5 µM; MC4R-expressing cells, MTII-stimulated cAMP, LANCE TR-FRET;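 active means inhibition above its plate's cutoff, the mean of tested wells on that plate plus 3 SD, cut at about 29% in these data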
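System: U2OS-MC4R stable cell line; Technique: Eu-cAMP/anti-cAMP TR-FRET, emission 671 nm; Repeats: single well per compound; Also added: Melanotan II; Dosing: one concentration, 6.5 µM nominal; Schedule: 30-min compound, 1-h challenge, 1-h detection, room temperature.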
HTR2A ag – mouse Htr2a agonists via beta-arrestin recruitment, primary screen, cell-based, luminescence; 5-hydroxytryptamine receptor 2A (Mus musculus), P35363; CHO-K1 mHTR2A beta-arrestin complementation; percent of 30 µM serotonin response; activation, % at 7.6 µM; hit rate 0.66% among 360,000;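 active means activation above a run cutoff, the mean activation of all tested compounds plus 3 SD, cut at about 14% in these data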
PREPL inhibitor – PREPL enzyme inhibitors, primary screen, biochemical, fluorescence polarization | recombinant PREPL, fluorescence polarization activity-based probe | AID 2751, 2010 | Prolyl endopeptidase-like (Homo sapiens), Q4J6C6 | inhibition, % at 5.96 µM | hit rate 0.68% among 320,000; in the data active means inhibition above about 43%
Target sequence (Q4J6C6 whole entry, looked up): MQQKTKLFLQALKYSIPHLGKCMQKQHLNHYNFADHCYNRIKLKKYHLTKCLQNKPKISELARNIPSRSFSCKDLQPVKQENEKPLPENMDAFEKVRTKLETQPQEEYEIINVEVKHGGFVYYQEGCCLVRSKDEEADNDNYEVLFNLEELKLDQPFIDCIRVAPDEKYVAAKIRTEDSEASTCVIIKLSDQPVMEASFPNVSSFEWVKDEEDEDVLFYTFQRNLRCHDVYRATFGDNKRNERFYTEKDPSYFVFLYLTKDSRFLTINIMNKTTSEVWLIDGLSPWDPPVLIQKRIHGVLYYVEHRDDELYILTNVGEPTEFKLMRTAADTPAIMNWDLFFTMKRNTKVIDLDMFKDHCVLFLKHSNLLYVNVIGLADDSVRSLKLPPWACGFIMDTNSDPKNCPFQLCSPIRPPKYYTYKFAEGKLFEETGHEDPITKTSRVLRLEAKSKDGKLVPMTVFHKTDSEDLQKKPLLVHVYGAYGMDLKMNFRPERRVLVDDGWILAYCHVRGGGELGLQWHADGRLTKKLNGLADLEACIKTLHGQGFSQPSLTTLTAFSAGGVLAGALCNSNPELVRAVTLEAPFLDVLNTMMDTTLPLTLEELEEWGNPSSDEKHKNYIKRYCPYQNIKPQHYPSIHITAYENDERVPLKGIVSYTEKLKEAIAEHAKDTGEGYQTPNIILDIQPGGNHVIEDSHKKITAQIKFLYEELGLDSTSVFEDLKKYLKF
Lipid drop inh – hepatocyte lipid droplet accumulation inhibitors, confirmation, imaging, AML12 mouse hepatocytes, single concentration, high-content. shares compounds with Hep lipid drop. BODIPY lipid droplet imaging; droplets induced with 100 µM oleic acid. inhibition, % at 5.2 µM. hit rate 65% among 870. AID 463183, 2010;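 active means inhibition of lipid droplet metric at least 50%, with more than 300 cells in each of four replicates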
AML12 cytotox – AML12 hepatocyte cytotoxicity, counter-screen for hepatic lipid droplet formation project, imaging, DAPI nuclear morphology imaging; AID 463200, 2010; shares compounds with Hep lipid drop; z-score at 5 µM; AML12 mouse hepatocytes; stronger effect = higher value; cells fed 100 µM oleate overnight; hit rate 3% among 870; in the data active means z-score above about 6.3;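 further: compound exposure lasted overnight at 37 °C before fixation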
AML12 tox ATP – AML12 hepatocyte cytotoxicity, confirmation, cytotoxicity control for hepatic lipid droplet formation project, cell-based, single concentration. AML12 mouse hepatocyte viability, ATP luminescence; cells loaded with 100 µM oleic acid. shares compounds with Hep lipid drop. cytotoxicity, % at 50 µM. AID 463219, 2010. 530 tested, under 10 active;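 active means cytotoxicity above 50% in each of four replicates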;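 further: compound exposure lasted overnight at 37 °C before the ATP read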
A number is an active result; n = inactive; x = no result given.

SMILES	Hep lipid drop	NTR1 agonist	MC4R barr agon	MC4R antagonist	HTR2A ag	PREPL inhibitor	Lipid drop inh	AML12 cytotox	AML12 tox ATP
Cn1c(=O)c2[nH]c(-c3ccc(S(=O)(=O)O)cc3)nc2n(C)c1=O	x	n	n	n	n	n	x	x	x
Cc1cc(OCC(=O)NC2CC2)c2c(C)cc(=O)oc2c1	61	n	n	n	n	n	n	n	x
COc1ccc(NC(=S)N2CCN(C(=O)C3CCCO3)CC2)cc1 (configuration not stated)	n	n	n	n	n	x	x	x	x
O=C(Nc1cccc(-c2nc3cccnc3s2)c1)c1cccnc1Cl	n	n	n	n	n	n	x	x	x
CCCOc1ccc(CNC(=O)c2ccc3nc(N4CCOCC4)sc3c2)cc1	54	n	n	n	n	n	99	n	n
Cc1ccc([N+](=O)[O-])cc1NC(=O)C(C)Sc1nnc(C)n1CC1CCCO1 (configuration not stated)	60	n	n	n	n	n	n	n	x
O=C(CCCN1C(=O)/C(=C/c2cccs2)SC1=S)NNC(=O)c1ccncc1	n	n	n	n	n	n	x	x	x
COc1ccc(CNC(=O)N2CCN(S(=O)(=O)c3ccc(C)cc3C)CC2)cc1	82	n	n	n	n	n	79	n	n
COc1cc(NC(=O)Nc2nnc([C@H]3C[C@H](O)[C@@H](CO)O3)s2)cc(OC)c1OC	x	x	n	n	n	x	x	x	x
O=C(/C=C/c1ccco1)Nc1cccc(C(=O)Nc2ccccc2C(=O)O)c1	n	n	n	n	n	n	x	x	x
CCN1C(=O)/C(=C/C=C2/Sc3ccc4ccccc4c3N2CCO)SC1=S	77	n	n	n	n	n	n	n	x
CCCCN1C(=O)CC(C(=O)O)C1c1ccc(OC)cc1 (configuration not stated)	n	n	n	n	n	n	x	x	x
O=C(CSCC(=O)N1CCCCC1)Nc1nc(-c2ccccc2)c(-c2ccccc2)s1	89.2	n	n	n	n	n	104.4	n	n
Cc1nc2c3cnn(-c4ccccc4)c3ncn2n1	n	n	n	n	n	n	x	x	x
O=c1[nH]c(CSc2nnc(-c3ccccc3)n2-c2ccccc2)nc2ccccc12	61.8	n	n	n	n	n	n	n	x
COc1ccc(C(=O)Nc2ccc3c(c2)nc(CCNC(=O)c2ccco2)n3C)cc1	n	n	n	n	n	n	x	x	x
COc1nc(C)nc2c1ccc1ccccc12	51.5	n	n	n	n	n	n	n	x
COc1ccc(C(C(=O)NC(C)(C)C)N(Cc2ccco2)C(=O)CCC(=O)Nc2cc(C)on2)cc1 (configuration not stated)	52	n	n	n	n	n	69	n	n
Cc1ccc(CNC(=O)c2ccc3nc4[nH]c5ccccc5c4nc3c2)cc1	55.0	x	x	x	x	x	90.6	n	x
O=C(O)C1C=CCC(C(=O)O)C1 (configuration not stated)	x	x	n	n	n	x	x	x	x
COC(=O)COc1cccc(NC(=O)c2ccc(Cl)cc2)c1	51	n	n	n	n	n	n	n	x
CCCCc1ccc(N=N/C(C(=O)Nc2cc(OC)c(NC(C)=O)cc2OC)=C(/C)O)cc1	96.4	n	n	n	n	n	n	n	x
CCc1ccc(OCC(=O)N/N=C(\C)c2ccc(-n3ccnc3)cc2)cc1	54.8	n	n	n	n	n	89.9	n	n
CC(C)Cn1c(N)c(C(=O)COC(=O)c2cc(C3CC3)nc3ccccc23)c(=O)n(C)c1=O	73.7	n	x	x	x	n	84.9	n	x
COc1cc(NC(=O)CSc2nc3ccccc3n2-c2ccccc2)c(C)cc1[N+](=O)[O-]	n	n	n	n	n	n	x	x	x
SMILES	Hep lipid drop	NTR1 agonist	MC4R barr agon	MC4R antagonist	HTR2A ag	PREPL inhibitor	Lipid drop inh	AML12 cytotox	AML12 tox ATP
COc1ccc(NS(=O)(=O)c2cn(C)cn2)cc1	n	n	n	n	n	n	x	x	x
O=C(O)C1=C[C@H](c2cccs2)C[C@H](OCc2ccc(CO)cc2)O1	n	n	n	n	n	n	x	x	x
CCOc1ccc2ccccc2c1/C=N/NC(=O)CNC(=O)C(c1ccccc1)c1ccccc1	82	n	n	n	n	n	92	n	n
O=c1[nH]c(=O)n(Cc2ccccc2)c2nc(-c3ccc(Oc4ccc(F)cc4)c([N+](=O)[O-])c3)n(CCO)c12	64	n	n	n	n	n	71	n	n
CCOc1ccc(C(C)NC(=O)Cc2ccccc2)cc1OCC (configuration not stated)	53.3	n	n	n	n	n	73.0	n	n
CNc1nc(C)c(C(=O)c2ccc(Cl)cc2)s1	65.4	n	n	n	n	n	n	n	x
COc1ccc(-c2csc(NNC3=NCCCCC3)n2)cc1	115	n	x	x	x	n	112	n	n
CCOc1ccc(C(=O)Nc2ccc(NC(=S)NC(=O)CC)cc2)cc1Cl	50	n	n	n	n	n	102	n	n
COc1ccc(C(C(=O)NC(C)(C)C)N(Cc2ccc(C)cc2)C(=O)CCC(=O)Nc2cc(C)on2)cc1 (configuration not stated)	70	n	n	n	n	n	106	n	n
CCOC(=O)C1C(=O)C=C(/C=C/c2ccc(N(C)C)cc2)CC1c1ccccc1 (configuration not stated)	n	n	n	n	n	n	x	x	x
OC(CNC1CCCC1)COc1ccc(Cl)cc1 (configuration not stated)	n	n	n	n	n	n	x	x	x
CC(C)CN(CCCNC(=O)CC1Oc2ccccc2NC1=O)CC(C)C (configuration not stated)	n	n	n	n	n	n	x	x	x
